Article PMC6516474 (Journal of the American Chemical Society, 2019)
Read-outs that look alike come from different tables or passages of the source. Starred links: 1 amine or outer side, 2 acyl side, 3 side chain; linkers in the order of their positions; H or OH if unused. Positions of bridges follow the written chain, without caps; N, C: chain ends. Non-standard residues stand in square brackets, D forms with d. Residues, ends and D or L forms follow the SMILES beside them. Chains are numbered I, II in the order given. Actinocin(9to1) = Cc1c2oc3c(C)ccc(C(=O)[*:1])c3nc-2c(C(=O)[*:2])c(N)c1=O; NMeV = CN[C@H](C(=O)O)C(C)C; Sar = CNCC(=O)O

Tests used:
[1] = tested on: HEK293T; experiment: AlamarBlue proliferation assay, HEK293T; type: cell-based; conditions: for fold more potent than 81 and digoxin 82: EC50 comparison
[2] = tested on: NIH-3T3; experiment: AlamarBlue proliferation assay, NIH-3T3; type: cell-based, mouse; conditions: for toxicity against NIH-3T3: 3 µM; for toxicity to NIH-3T3: growth inhibition screen at 1 and 3 µM; for EC50: read-out: EC50 NIH-3T3, NIH-3T3, inherently-insensitive line
[3] = tested on: MDA-MB-231; experiment: Proliferation EC50, MDA-MB-231; type: cell-based, human; conditions: for EC50: read-out: EC50 MDA-MB-231, MDA-MB-231; for fold more potent than 79a: MDA-MB-231, EC50 comparison
[4] = tested on: MEFs (a mouse embryonic fibroblast line); experiment: Toxicity against MEF; type: cell-based; conditions: 3 µM
[5] = tested on: cancer cell lines; experiment: Broad anticancer activity over cancer cell lines; type: cell-based; conditions: range over cancer cell lines
[6] = tested on: γ-H2AX; experiment: Immunofluorescence DNA-damage response, NIH-3T3; type: cell-based, mouse; conditions: NIH-3T3, 24 h; 79a 0.111 µM, 92 0.038 µM, 97 0.042 µM; mitomycin C as validation
[7] = tested on: caspase-3 activation; experiment: Immunofluorescence apoptosis, NIH-3T3; type: cell-based, mouse; conditions: NIH-3T3, 24 h; 79a 0.111 µM, 92 0.038 µM, 97 0.042 µM; mitomycin C as validation
[8] = tested on: γ-H2AX; experiment: Immunofluorescence DNA-damage response, HeLa; type: cell-based, human; conditions: 24 h, 79a 0.015 µM, 92 0.012 µM
[9] = tested on: caspase-3; experiment: Immunofluorescence apoptosis, HeLa; type: cell-based, human; conditions: 24 h, 79a 0.015 µM, 92 0.012 µM
[10] = tested on: HFF1 (a human fibroblast line); experiment: Toxicity against HFF1; type: cell-based
[11] = tested on: HEK293T, HeLa, Cos7, Raji, NIH-3T3; experiment: AlamarBlue proliferation screen over a cell line panel; type: cell-based; conditions: 2 days
How it was run: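 Panel includes Raji (human Burkitt's lymphoma, grown in suspension) and NIH-3T3 (non-transformed mouse fibroblast) alongside adherent lines. Test compounds were screened at 2 µM and 0.6 µM, and proliferation was read by AlamarBlue over 2 days. The assay was validated by comparing normalized AlamarBlue signal averages of DMSO-treated cells with those of cells given 2 µg/ml puromycin (Z′ factor calculated).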

[12] = tested on: HF-II-E (a hepatoma line from rat); experiment: Toxicity against HF-II-E; type: cell-based
[13] = tested on: U87; experiment: Proliferation EC50, U87; type: cell-based, human; conditions: U87, EC50 comparison
[14] = tested on: HEPG2; experiment: Proliferation EC50, HEPG2; type: cell-based, human; conditions: HEPG2, EC50 comparison
[15] = tested on: RAW (a virally-transformed mouse macrophage line); experiment: Toxicity against RAW; type: cell-based
[16] = read-out: EC50 in HEK293T cells, HEK293T, 5 most potent compounds
[17] = Homo sapiens, HEK-293T, 48 h, read-out: EC50 in HEK293T
[18] = read-out: EC50 in HEK293T, HEK293T, proliferation over 2 days, AlamarBlue
[19] = Homo sapiens, HEK-293T, read-out: EC50 in HEK293T cells

In the case of `C[C@@H]1O[C@@H](O[C@H]2CC[C@@]3(CO)[C@H](CC[C@@H]4[C@@H]3CC[C@]3(C)[C@@H](C5=CC(=O)OC5)CC[C@]43O)C2)[C@H](O)[C@H](O)[C@H]1O` [79a, cannogenol-L-α-rhamnoside], the “fold more potent than 81 and digoxin 82” value ([1]; HEK293T) is reported as 2–3 fold, the EC50 [1, 16] is reported as < 100 nM and the “toxicity against NIH-3T3” value [2] is reported as “nontoxic”. The “toxicity to NIH-3T3” value [2] was “none of which were toxic to NIH-3T3”, the EC50 [2] was > 3000 nM and the EC50 [3] was 111 nM. For the same compound, the “toxicity against MEF” value [4] was “nontoxic”, the “concentrations of broad anticancer activity” value (“concentrations” below) [5] was 10 to 100 nM and the “γ-H2AX upregulation (DNA-damage response)” value [6] was “did not upregulate”. The caspase-3 activation [7] was “did not upregulate”, the γ-H2AX upregulation [8] was “upregulated significantly” and the caspase-3 upregulation [9] was “Little upregulation”.

With `CN[C@@H]1C[C@H]2O[C@@](C)([C@@H]1OC)n1c3ccccc3c3c4c(c5c6ccccc6n2c5c31)C(=O)NC4` [Staurosporine, reference compound] the γ-H2AX upregulation [8] was “upregulated” and the caspase-3 upregulation [9] was “upregulated”.

`Cc1c2oc3c(C)ccc(C(=O)N[C@@H]4C(=O)N[C@H](C(C)C)C(=O)N5CCC[C@H]5C(=O)N(C)CC(=O)N(C)[C@@H](C(C)C)C(=O)O[C@@H]4C)c3nc-2c(C(=O)N[C@@H]2C(=O)N[C@H](C(C)C)C(=O)N3CCC[C@H]3C(=O)N(C)CC(=O)N(C)[C@@H](C(C)C)C(=O)O[C@@H]2C)c(N)c1=O` [actinomycin D] (I: T[dV]P[Sar][NMeV] / II: T[dV]P[Sar][NMeV]; ester I:1-I:C, II:1-II:C; linker I:N-II:N via Actinocin(9to1)) was tested, and the EC50 [1, 17] was 2 nM.

For `C[C@H]1CCC/C=C/[C@@H]2C[C@H](O)C[C@H]2[C@H](O)/C=C/C(=O)O1` [brefeldin A], the EC50 [1, 17] was 200 nM.

For `C[C@]12C[C@@H](O)[C@H]3[C@@H](CC[C@]4(O)C[C@@H](O)C[C@@H](O)[C@]34CO)[C@@]1(O)CC[C@@H]2C1=CC(=O)OC1` [compound 1, ouabagenin], the EC50 [1, 18] was < 1000 nM, the “toxicity to NIH-3T3” value [2] was “none of which were toxic to NIH-3T3” and the “effect against HFF1” value [10] was “effective”.

For `C[C@@H]1O[C@@H](O[C@H]2C[C@@H](O)[C@]3(CO)[C@H]4[C@H](O)C[C@]5(C)[C@@H](C6=CC(=O)OC6)CC[C@]5(O)[C@@H]4CC[C@]3(O)C2)[C@H](O)[C@H](O)[C@H]1O` [compound 2, ouabain], the EC50 [1, 17] was < 1000 nM, the “toxicity to NIH-3T3” value [2] was “none of which were toxic to NIH-3T3” and the “effect against HFF1” value [10] was “effective”.

In the case of `C[C@]12CC[C@H]3[C@@H](CC[C@@H]4C[C@@H](O)CC[C@@]43CO)[C@@]1(O)CC[C@@H]2C1=CC(=O)OC1` [compound 5, cannogenol], the EC50 [1, 18] is reported as ~1000 nM, the “activity against NIH-3T3 in proliferation screen” value ([2]; 2 µM, 2 days) is reported as “activity against every line except NIH-3T3” and the “activity in proliferation screen” value ([11]; 0.6 µM) is reported as “affecting most lines”. For the same compound, the “activity in proliferation screen” value ([11]; 2 µM) was “active”.

`C[C@]12CC[C@H](O)C[C@H]1CC[C@@H]1[C@@H]2CC[C@]2(C)[C@@H](C3=CC(=O)OC3)CC[C@]12O` [compound 80, digitoxigenin, reference compound] was tested, and the EC50 [1, 17] was < 1000 nM and the “toxicity to NIH-3T3” value [2] was “none of which were toxic to NIH-3T3”.

With `C[C@H]1O[C@@H](O[C@H]2[C@@H](O)C[C@H](O[C@H]3[C@@H](O)C[C@H](O[C@H]4CC[C@@]5(C)[C@H](CC[C@@H]6[C@@H]5CC[C@]5(C)[C@@H](C7=CC(=O)OC7)CC[C@]65O)C4)O[C@@H]3C)O[C@@H]2C)C[C@H](O)[C@@H]1O` [compound 81, digitoxin] the EC50 [1, 17] was < 1000 nM, the EC50 [1, 19] was < 100 nM and the “toxicity to NIH-3T3” value [2] was “none of which were toxic to NIH-3T3”. For the same compound, the “effect against HFF1” value [10] was “effective”.

For `C[C@H]1O[C@@H](O[C@H]2[C@@H](O)C[C@H](O[C@H]3[C@@H](O)C[C@H](O[C@H]4CC[C@@]5(C)[C@H](CC[C@@H]6[C@@H]5C[C@@H](O)[C@]5(C)[C@@H](C7=CC(=O)OC7)CC[C@]65O)C4)O[C@@H]3C)O[C@@H]2C)C[C@H](O)[C@@H]1O` [compound 82, digoxin], the EC50 [1, 17] was < 1000 nM, the EC50 [1, 19] was < 100 nM and the “toxicity to NIH-3T3” value [2] was “none of which were toxic to NIH-3T3”.

For `C[C@@H]1O[C@H](O[C@H]2CC[C@]3(CO)[C@H]4CC[C@]5(C)[C@@H](C6=CC(=O)OC6)CC[C@]5(O)[C@@H]4CC[C@]3(O)C2)[C@H](O)[C@H](O)[C@H]1O` [compound 92, strophanthidol-L-α-rhamnoside], the “fold more potent than 81 and digoxin 82” value ([1]; HEK293T) was 2–3 fold, the EC50 [1, 16] was < 100 nM and the “toxicity against NIH-3T3” value [2] was “nontoxic”. For the same compound, the EC50 [2] was > 3000 nM, the “fold more potent than 79a” value [3] was 3–4 fold and the EC50 [3] was 38 nM. The “toxicity against MEF” value [4] was “nontoxic”, the “effect against HF-II-E” value [12] was “ineffective” and the “fold more potent than 79a” value [13] was 3–4 fold. The “fold more potent than 79a” value [14] was 3–4 fold, the “concentrations” value [5] was 10 to 100 nM and the “γ-H2AX upregulation (DNA-damage response)” value [6] was “did not upregulate”. The caspase-3 activation [7] was “did not upregulate”, the γ-H2AX upregulation [8] was “upregulated significantly” and the caspase-3 upregulation [9] was “Little upregulation”.

For `C[C@@H]1O[C@@H](O[C@H]2CC[C@@]3(C)[C@H](CC[C@@H]4[C@@H]3CC[C@]3(C)[C@@H](C5=CC(=O)OC5)CC[C@]43O)C2)[C@H](O)[C@H](O)[C@H]1O` [compound 97, digitoxigenin-L-α-rhamnoside], the “fold more potent than 81 and digoxin 82” value ([1]; HEK293T) was 2–3 fold, the EC50 [1, 16] was < 100 nM and the “toxicity against NIH-3T3” value [2] was “nontoxic”. The EC50 [2] was > 3000 nM, the “fold more potent than 79a” value [3] was 3–4 fold and the EC50 [3] was 42 nM. For the same compound, the “toxicity against MEF” value [4] was “nontoxic”, the “effect against RAW” value [15] was “ineffective” and the “effect against HF-II-E” value [12] was “ineffective”. For the same compound, the “fold more potent than 79a” value [13] was 3–4 fold, the “fold more potent than 79a” value [14] was 3–4 fold and the “concentrations” value [5] was 10 to 100 nM. For the same compound, the “γ-H2AX upregulation (DNA-damage response)” value [6] was “did not upregulate” and the caspase-3 activation [7] was “did not upregulate”.

With `CO[C@@]12[C@H](COC(N)=O)C3=C(C(=O)C(C)=C(N)C3=O)N1C[C@@H]1N[C@@H]12` [mitomycin C, reference compound] the EC50 [1, 17] was 4000 nM, the “γ-H2AX upregulation (DNA-damage response)” value [6] was “DDR-upregulation” and the caspase-3 activation [7] was “Caspase-3-uregulation only in NIH-3T3”.
